Data taken from article PMC7825188 (CPT: Pharmacometrics & Systems Pharmacology, 2020).
Read-outs that look alike come from different tables or passages of the source.

Assays:
CYP3A4 = CYP3A4 (Homo sapiens, UniProt P08684); assay: In vitro CYP phenotyping of acumapimod; assay type: in vitro ADME; conditions: both models; based on in vitro phenotyping data
P‐glycoprotein (P‐gp) = P‐glycoprotein (P‐gp) (Homo sapiens, UniProt P08183); assay: P-gp substrate status of acumapimod; assay type: in vitro ADME
P‐glycoprotein (P‐gp), sequence (P08183 whole entry): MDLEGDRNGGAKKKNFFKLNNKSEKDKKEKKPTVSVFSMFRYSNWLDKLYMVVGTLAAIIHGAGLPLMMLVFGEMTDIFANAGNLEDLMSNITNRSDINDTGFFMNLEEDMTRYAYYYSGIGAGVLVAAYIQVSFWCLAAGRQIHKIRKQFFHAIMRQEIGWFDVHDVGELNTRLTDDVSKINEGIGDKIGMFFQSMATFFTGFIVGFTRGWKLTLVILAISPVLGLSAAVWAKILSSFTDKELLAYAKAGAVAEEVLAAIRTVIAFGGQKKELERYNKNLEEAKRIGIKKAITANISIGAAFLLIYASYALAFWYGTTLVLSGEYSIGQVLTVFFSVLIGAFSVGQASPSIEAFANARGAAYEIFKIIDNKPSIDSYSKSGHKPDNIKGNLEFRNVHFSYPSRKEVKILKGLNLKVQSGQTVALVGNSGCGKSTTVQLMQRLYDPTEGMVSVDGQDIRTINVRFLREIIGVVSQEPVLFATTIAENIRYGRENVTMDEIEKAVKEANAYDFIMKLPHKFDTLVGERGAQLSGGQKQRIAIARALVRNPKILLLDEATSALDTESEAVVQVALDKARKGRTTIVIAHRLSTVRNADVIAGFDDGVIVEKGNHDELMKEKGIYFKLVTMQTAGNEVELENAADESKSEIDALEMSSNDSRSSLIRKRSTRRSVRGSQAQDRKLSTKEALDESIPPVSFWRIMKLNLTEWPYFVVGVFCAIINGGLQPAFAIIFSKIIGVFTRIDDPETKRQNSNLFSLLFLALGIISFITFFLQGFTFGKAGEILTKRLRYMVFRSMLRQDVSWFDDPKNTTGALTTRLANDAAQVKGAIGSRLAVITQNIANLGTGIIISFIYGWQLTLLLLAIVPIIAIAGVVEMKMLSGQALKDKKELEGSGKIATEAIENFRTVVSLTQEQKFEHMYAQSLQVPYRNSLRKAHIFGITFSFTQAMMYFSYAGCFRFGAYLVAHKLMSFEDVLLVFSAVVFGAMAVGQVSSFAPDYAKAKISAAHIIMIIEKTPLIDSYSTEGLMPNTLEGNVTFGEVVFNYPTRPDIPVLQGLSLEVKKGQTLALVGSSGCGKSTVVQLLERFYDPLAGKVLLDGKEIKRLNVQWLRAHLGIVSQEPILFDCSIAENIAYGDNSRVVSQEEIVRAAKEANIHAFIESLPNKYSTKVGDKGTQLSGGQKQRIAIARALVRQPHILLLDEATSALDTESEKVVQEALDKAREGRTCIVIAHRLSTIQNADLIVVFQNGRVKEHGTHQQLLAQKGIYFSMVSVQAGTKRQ

[1] = assay type: in vivo, human; conditions: MBCT103
How it was run: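 Healthy men received period 1 as in the azithromycin study (single 14 mg oral dose). In period 2, itraconazole oral solution 200 mg was given once daily on days 1–14, with a single acumapimod dose on day 7, 2 h post-itraconazole. Washout was ≥16 days. Plasma was sampled predose to 192 h and assayed by LC-MS/MS. Noncompartmental Cmax and AUCs were ln-transformed and analysed by ANOVA, giving GMR with 90% CI.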

Human mass balance study = assay type: in vivo; conditions: assigned to biliary clearance (Model 1) or unabsorbed drug (Model 2)
[2] = assay type: in vivo, human; conditions: MBCT102
How it was run: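 Healthy men (18–65 y, BMI 18–30, nonsmokers) completed two periods ≥14 days apart. Period 1 was a single oral 14 mg dose (2 × 7 mg capsules). In period 2, azithromycin 500 mg was given daily on days −1 to 2, with acumapimod on day 1. Plasma (K2EDTA) was sampled predose to 168 h, plus 336 h in period 2, and assayed by LC-MS/MS (1.0–1,000 ng/mL). Noncompartmental Cmax and AUCs were ln-transformed and analysed by ANOVA, giving GMR with 90% CI.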

[3] = Study MBCT102: safety and tolerability; assay type: in vivo, human
How it was run: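 AEs and SAEs were recorded from check-in on day −1 until the post-study physical examination (day 15). TEAEs were AEs that were new after treatment or worsened in intensity or frequency. Intensity was graded mild, moderate or severe.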

[4] = Study MBCT103: safety and tolerability; assay type: in vivo, human
How it was run: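 AEs and SAEs were recorded from check-in on day −1 until a follow-up call 14 days after the last acumapimod dose. TEAEs were AEs that were new after treatment or worsened in intensity or frequency. Intensity was graded mild, moderate or severe. The safety set comprised all subjects receiving ≥1 acumapimod dose.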

[5] = acumapimod + itraconazole vs. acumapimod alone
[6] = itraconazole, upper 90% CI of GMR
[7] = with itraconazole relative to acumapimod alone
[8] = acumapimod + azithromycin relative to acumapimod alone
[9] = azithromycin, upper 90% CI of GMR
[10] = with azithromycin vs. acumapimod alone

CYP3A4, sequence (P08684 whole entry): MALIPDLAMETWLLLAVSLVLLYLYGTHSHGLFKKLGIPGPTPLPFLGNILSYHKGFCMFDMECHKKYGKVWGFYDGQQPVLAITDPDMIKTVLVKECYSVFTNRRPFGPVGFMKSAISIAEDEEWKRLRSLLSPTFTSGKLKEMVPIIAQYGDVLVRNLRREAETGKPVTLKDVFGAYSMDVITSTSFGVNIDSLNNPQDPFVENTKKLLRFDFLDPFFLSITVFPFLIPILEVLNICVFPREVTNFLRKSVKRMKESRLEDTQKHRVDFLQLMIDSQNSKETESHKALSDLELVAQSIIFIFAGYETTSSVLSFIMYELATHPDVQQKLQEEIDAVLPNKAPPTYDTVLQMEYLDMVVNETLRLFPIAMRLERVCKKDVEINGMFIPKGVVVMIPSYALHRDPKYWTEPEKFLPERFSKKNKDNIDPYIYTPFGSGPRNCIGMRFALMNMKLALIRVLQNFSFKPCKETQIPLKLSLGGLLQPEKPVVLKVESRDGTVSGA

With `Cc1ccc(C(=O)NC2CC2)cc1-n1ncc(C(=O)c2cccc(C#N)c2)c1N` [acumapimod] the “share of CYP‐mediated metabolism assigned to CYP3A4” value (CYP3A4) was 97.8%, the P-gp substrate status (P‐glycoprotein (P‐gp)) was “substrate of P‐glycoprotein (P‐gp)” and the “AUC0–t ratio (adjusted GMR)” value [1, 5] was 110.09%. For the same compound, the “AUC0–∞ ratio (adjusted GMR)” value [1, 5] was 110.22%, the “Cmax ratio (adjusted GMR)” value [1, 5] was 99.44% and the “upper limit of interaction, AUC0–t” value [1, 6] was 120%. The “upper limit of interaction, AUC0–∞” value [1, 6] was 120%, the “upper limit of interaction, Cmax” value [1, 6] was 109% and the “change in Cmax” value [1, 7] was “no change”. The “increase of geometric mean AUC0–t” value [1, 7] was 10%, the “increase of geometric mean AUC0–∞” value [1, 7] was 10% and the “dose recovered in the feces” value (Human mass balance study) was 33.9%. The “AUC0–t ratio (adjusted GMR)” value [2, 8] was 105.65%, the “AUC0–∞ ratio (adjusted GMR)” value [2, 8] was 104.32% and the “Cmax ratio (adjusted GMR)” value [2, 8] was 106.34%. The “upper limit of the interaction, AUC0–t” value [2, 9] was 112%, the “upper limit of the interaction, AUC0–∞” value [2, 9] was 110% and the “upper limit of the interaction, Cmax” value [2, 9] was 115%. The “increase of geometric mean AUC0–∞” value [2, 10] was 4.3%, the “increase of geometric mean Cmax” value [2, 10] was 6.3% and the SAEs or deaths [3] was “No SAEs or deaths were reported”. The “safety laboratory, vital signs, electrocardiogram, physical examination” value [3] was “No clinically relevant findings”, the “subjects reporting TEAEs” value ([3]; 8 of 16 subjects, both periods) was 50% and the “number of TEAEs, overall” value ([3]; 16 subjects, both periods) was “Fifteen”. The “number of TEAEs” value ([3]; acumapimod alone (period 1)) was 7, the “number of TEAEs” value ([3]; acumapimod with azithromycin (period 2)) was 8 and the “intensity of TEAEs” value ([3]; all TEAEs) was “mild or moderate”. The “TEAE considered likely related to acumapimod” value ([3]; one TEAE, first exposure (acumapimod alone)) was “acneiform rash”, the “deaths, SAEs, severe TEAEs” value [4] was “No deaths, SAEs, or severe TEAEs were reported” and the “treatment-related TEAEs” value [4] was “No TEAEs were judged to be treatment related”. For the same compound, the “vital signs, electrocardiogram, laboratory parameters” value [4] was “No safety concerns were raised”, the “subjects reporting TEAEs” value ([4]; 6 of 16 subjects, both periods) was 37.5% and the “number of TEAEs, overall” value ([4]; 16 subjects, both periods) was 10. The “number of TEAEs” value ([4]; acumapimod and itraconazole (period 2)) was 8 and the “liver function tests and central nervous system AEs” value ([4]; co‐administration of acumapimod and itraconazole) was “no clinically meaningful changes”.
